Source: ChEMBL document CHEMBL1146021, “Calcium channel antagonists discovered by a multidisciplinary approach” (J Med Chem, 2006)

What was measured:
[1] = species: Cavia porcellus; experiment: Negative inotropic activity in guinea pig left atrium; format: functional; details: Cardiac atrium
Method in brief: (§1)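 Guinea-pig left atria driven at 1 Hz (0.6-0.8 ms pulses, about 50% threshold voltage) in PSS, 35 °C, pH 7.4, 95% O2/5% CO2. Isometric tension recorded. Cumulative concentrations 0.01-100 μM in DMSO (≤0.3%), each to steady state. Percent decrease in developed tension, n = 4-6. EC50 by Probit analysis.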

[2] = species: Cavia porcellus; experiment: Negative inotropic activity in guinea pig left atrium at 1 uM; format: functional, Cardiac atrium; method in brief: as §1
[3] = species: Cavia porcellus; experiment: Negative chronotropic activity in guinea pig right atrium at 10 uM; format: functional, Cardiac atrium
Method in brief: (§2)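 Spontaneously beating guinea-pig right atria in PSS, 35 °C, pH 7.4, 95% O2/5% CO2. Cumulative concentrations 0.01-100 μM in DMSO (≤0.3% in bath), each to steady state. Rate decrease taken as percent of control (pretreatment 170-195 beats/min), n = 6-8. EC30 by Probit analysis.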

[4] = species: Cavia porcellus; experiment: Vasorelaxant activity assessed as inhibition of calcium-induced contraction of potassium ion-depolarized guinea pig aortic strips at 100 uM; format: functional, Aorta; parameters: scale not given: the % may be the effect or the level left
Method in brief: (§3)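 Helicoidal guinea-pig aortic strips in aerated PSS at 35 °C, contracted with 80 mM KCl (K+ substituted for Na+). At plateau (about 45 min), compounds added cumulatively at 0.1-500 μM in DMSO vehicle. Relaxation measured isometrically. IC50 by Probit analysis, n = 6-8.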

[5] = species: Cavia porcellus; experiment: Negative inotropic activity in guinea pig left atrium at 10 uM; format: functional, Cardiac atrium; method in brief: as §1
[6] = species: Cavia porcellus; experiment: Vasorelaxant activity assessed as inhibition of calcium-induced contraction of potassium ion-depolarized guinea pig aortic strips; format: functional; details: Aorta; method in brief: as §3
[7] = species: Cavia porcellus; experiment: Vasorelaxant activity assessed as inhibition of calcium-induced contraction of potassium ion-depolarized guinea pig aortic strips at 500 uM; format: functional, Aorta; parameters: scale not given: the % may be the effect or the level left; method in brief: as §3
[8] = species: Cavia porcellus; experiment: Negative inotropic activity in guinea pig left atrium at 500 uM; format: functional, Cardiac atrium
[9] = species: Cavia porcellus; experiment: Negative chronotropic activity in guinea pig right atrium at 50 uM; format: functional, Cardiac atrium; method in brief: as §2
[10] = species: Cavia porcellus; experiment: Negative chronotropic activity in guinea pig right atrium at 500 uM; format: functional, Cardiac atrium
[11] = species: Cavia porcellus; experiment: Negative inotropic activity in guinea pig left atrium at 50 uM; format: functional, Cardiac atrium; method in brief: as §1
[12] = species: Cavia porcellus; experiment: Vasorelaxant activity assessed as inhibition of calcium-induced contraction of potassium ion-depolarized guinea pig aortic strips at 50 uM; format: functional, Aorta; parameters: scale not given: the % may be the effect or the level left; method in brief: as §3
[13] = species: Cavia porcellus; experiment: Negative chronotropic activity in guinea pig right atrium at 5 uM; format: functional, Cardiac atrium; method in brief: as §2
[14] = species: Cavia porcellus; experiment: Negative chronotropic activity in guinea pig right atrium; format: functional; details: Cardiac atrium; method in brief: as §2
[15] = species: Cavia porcellus; experiment: Antagonist activity against calcium channel assessed as inhibition of calcium-induced contraction of potassium ion-depolarized guinea pig ileum longitudinal smooth muscle at 1 uM; format: functional; parameters: scale not given: the % may be the effect or the level left
Method in brief: (§4)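 Guinea-pig ileum longitudinal smooth muscle segments (2 cm) held at 300-400 mg resting tension, 37 °C, in oxygenated (100% O2) Hepes-buffered PSS at pH 7.4. Isometric contraction recorded. Inhibition expressed as percentage of control. Probit log concentration–response analysis, n = 6-8.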

[16] = species: Cavia porcellus; experiment: Antagonist activity against calcium channel assessed as inhibition of calcium-induced contraction of potassium ion-depolarized guinea pig ileum longitudinal smooth muscle; format: functional; method in brief: as §4
[17] = species: Cavia porcellus; experiment: Antagonist activity against calcium channel assessed as inhibition of carbachol-induced tonic contraction of guinea pig ileum longitudinal smooth muscle; format: functional
Method in brief: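 Guinea-pig ileum longitudinal smooth muscle segments (2 cm), 300-400 mg resting tension, 37 °C, oxygenated Hepes-buffered PSS at pH 7.4, equilibrated 1 h. Two control carbachol curves run 30 min apart. Test agent (10 μM) added 30 min before the carbachol curve. Isometric inhibition expressed as percent of control.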

[18] = species: Cavia porcellus; experiment: Negative inotropic activity in guinea pig left ventricular papillary muscle at 10 uM; format: functional, Muscle tissue
[19] = species: Cavia porcellus; experiment: Negative inotropic activity in guinea pig left ventricular papillary muscle; format: functional; details: Muscle tissue
[20] = species: Cavia porcellus; experiment: Cardiac activity in guinea pig heart measured as decrease in left ventricular pressure at 1 uM relative to control; format: functional; parameters: scale not given: the % may be the effect or the level left
Method in brief: (§5)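 Langendorff-perfused isolated hearts from female guinea-pigs (300-400 g). Compounds given cumulatively at 0.001-1 μM, each step held to steady state (about 30 min). Read-outs: surface ECG (PR interval, heart rate), intraventricular balloon +(dP/dt)max and coronary perfusion pressure. Results given as percent change from basal at 1 μM, mean ± SEM.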

[21] = species: Cavia porcellus; experiment: Cardiac activity in guinea pig heart measured as decrease in heart rate at 1 uM by ECG relative to control; format: functional; parameters: scale not given: the % may be the effect or the level left; method in brief: as §5
[22] = species: Cavia porcellus; experiment: Cardiac activity in guinea pig heart measured as decrease in coronary perfusion pressure at 1 uM relative to control; format: functional; parameters: scale not given: the % may be the effect or the level left; method in brief: as §5
[23] = species: Cavia porcellus; experiment: Cardiac activity in guinea pig heart measured as prolongation of atrioventricular conduction time at 1 uM relative to control; format: functional; method in brief: as §5
[24] = species: Cavia porcellus; experiment: Negative inotropic activity in guinea pig left atrium at 100 uM; format: functional, Cardiac atrium; details: in the assay text read “50 uM” for “100 uM”; method in brief: as §1
[25] = species: Cavia porcellus; experiment: Negative inotropic activity in guinea pig left atrium at 5 uM; format: functional, Cardiac atrium; method in brief: as §1

Compound `CCO[C@]1(c2ccc(Br)cc2)SC=C(C)n2c1noc2=O` has an EC50 [1] of 70 nM, an Activity [2] of 58% and an Activity [3] of 16%. It also gave an Activity [4] of 11%.
With `CSC1=NCCCN1S(=O)(=O)c1ccc(Cl)cc1` the EC50 [1] was 1330 nM, the Activity [5] was 92% and the Activity [3] was 5%. The Activity [4] was 57% and the IC50 [6] was 25100 nM.
`C=CCN(c1ccccc1)S(=O)(=O)c1ccc(Cl)cc1` gave an Activity [7] of 54%, an EC50 [1] of 310 nM and an Activity [2] of 73%. For the same compound, the Activity [3] was 5% and the IC50 [6] was 17700 nM.
Compound `COC(=O)[C@H]1SCCN1S(=O)(=O)c1ccc(Cl)cc1` has an EC50 [1] of 1000 nM, an Activity [8] of 92% and an Activity [3] of 2%. The Activity [4] was 29%.
`CCO[C@@]1(c2ccc(Br)cc2)SC=C(C)n2c1noc2=O` showed an Activity [9] of 15%, an Activity [2] of 47% and an Activity [4] of 7%.
For `O=S(=O)(c1ccc(Cl)cc1)N(Cc1ccsc1)S(=O)(=O)c1ccc(Cl)cc1`, the Activity [10] was 7%, the EC50 [1] was 2550 nM and the Activity [8] was 71%. It also gave an Activity [4] of 9%.
`CO/N=C/c1c(Sc2ccccc2C(=O)OC)nc2sccn12` gave an Activity [9] of 13%, an EC50 [1] of 900 nM and an Activity [11] of 63%. For the same compound, the Activity [12] was 9%.
For `O=C(c1ccccn1)c1conc1-c1c(Cl)cccc1Cl`, the EC50 [1] was 990 nM, the Activity [11] was 81% and the Activity [13] was 21%. For the same compound, the Activity [4] was 25%.
Compound `COc1ccc([C@@H]2Sc3ccccc3N(CCN(C)C)C(=O)[C@@H]2OC(C)=O)cc1` [DILTIAZEM] has an EC30 [14] of 70 nM, an Activity [5] of 78% and an Activity [13] of 94%. The Activity [15] was 98%, the EC50 [16] was 110 nM and the IC50 [17] was 480 nM. For the same compound, the Activity [4] was 88%, the Activity [18] was 82% and the EC50 [19] was 1610 nM. It also gave an Activity [20] of 59%, an Activity [21] of 25% and an Activity [22] of 51%. It also gave an Activity [23] of 34%.
`C=CCN(CC=C)S(=O)(=O)c1ccc(Cl)cc1` showed an Activity [24] of 98%, an EC50 [1] of 1170 nM and an Activity [3] of 6%. For the same compound, the Activity [4] was 42%.
Compound `CCN(c1ccccc1)S(=O)(=O)c1ccc(Cl)cc1` has an EC50 [1] of 300 nM, an Activity [25] of 90% and an Activity [13] of 7%. For the same compound, the Activity [4] was 46%.
